In ChEMBL document CHEMBL1156973, “(-)-Carbodine: enantiomeric synthesis and in vitro antiviral activity against various strains of influenza virus including H5N1 (avian influenza) and novel 2009 H1N1 (swine flu)” (Bioorg Med Chem Lett, 2010):

What was measured:
H5N1 subtype [1] = assay: Antiviral activity against Influenza A virus Gull/PA/4175/83/H5N1 infected MDCK cells after 3 days by virus yield reduction assay; type: functional, Influenza A virus (A/gull/Pennsylvania/4175/83(H5N1)); details: 72 h
H5N1 subtype [2] = assay: Antiviral activity against Influenza A virus Hong Kong/213/2003/H5N1 infected MDCK cells assessed as inhibition of virus-induced cytopathic effect after 3 days; type: functional, organism-based, Influenza A virus (A/Hong Kong/213/2003(H5N1)); details: 72 h
H5N1 subtype [3] = assay: Antiviral activity against Influenza A virus Hong Kong/213/2003/H5N1 infected MDCK cells after 42 to 46 hrs by neutral red dye uptake assay; type: functional, organism-based, Influenza A virus (A/Hong Kong/213/2003(H5N1)); details: Influenza A virus, MDCK
H5N1 subtype [4] = assay: Antiviral activity against Influenza A virus Hong Kong/213/2003/H5N1 infected MDCK cells after 3 days by virus yield reduction assay; type: functional, Influenza A virus (A/Hong Kong/213/2003(H5N1)); details: Influenza A virus, MDCK, 72 h
Influenza A virus [5] = assay: Antiviral activity against Influenza A virus Vietnam/1203/ 2004H/H5N1 infected MDCK cells assessed as inhibition of virus-induced cytopathic effect after 3 days; type: functional, organism-based, A/Viet Nam/1203/2004(H5N1)
Influenza A virus [6] = assay: Antiviral activity against Influenza A virus Vietnam/1203/ 2004H/H5N1 infected MDCK cells after 3 days by virus yield reduction assay; type: functional, A/Viet Nam/1203/2004(H5N1); details: Influenza A virus, A/Viet Nam/1203/2004(H5N1), MDCK
[7] = Selectivity ratio of IC50 for MDCK cells to EC50 for inhibition of virus-induced cytopathic effect of Influenza A virus Duck/MN/1525/81/H5N1; type: cell-based; details: dog, MDCK cells; read-out: Ratio IC50/EC50
Outline: (§1)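 IC50 (50% inhibition of uninfected MDCK cells) divided by EC50 (concentration reducing virus-induced CPE by 50%, scored visually), both from replicate serial-dilution assays.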

[8] = Selectivity ratio of IC50 for MDCK cells to EC50 for Influenza A virus Gull/PA/4175/83/H5N1 by neutral red dye uptake assay; type: ADME, cell-based; details: dog, MDCK cells; read-out: Ratio IC50/EC50
Outline: (§2)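 Neutral red uptake in MDCK cells: IC50 (50% inhibition of uninfected cells) divided by EC50 (50% inhibition of virus effect), both from replicate serial-dilution assays.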

[9] = Selectivity ratio of IC50 for MDCK cells to EC90 for Influenza A virus Gull/PA/4175/83/H5N1 by virus yield reduction assay; type: ADME, cell-based; details: dog
Outline: (§3)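 IC50 (50% inhibition of uninfected MDCK cells) divided by EC90 (concentration reducing the infectious virus titer by 90% in the yield reduction assay).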

[10] = Selectivity ratio of IC50 for MDCK cells to EC90 for Influenza A virus Hong Kong/213/2003/H5N1 by virus yield reduction assay; type: ADME, cell-based; details: dog, MDCK cells; outline: as §3
[11] = Selectivity ratio of IC50 for MDCK cells to EC50 for inhibition of virus-induced cytopathic effect of Influenza A virus Vietnam/1203/ 2004H/H5N1; type: cell-based; details: dog, MDCK cells; read-out: Ratio IC50/EC50; outline: as §1
[12] = Selectivity ratio of IC50 for MDCK cells to EC50 for Influenza A virus Vietnam/1203/ 2004H/H5N1 by neutral red dye uptake assay; type: ADME, cell-based; details: dog, MDCK cells; read-out: Ratio IC50/EC50; outline: as §2
Influenza A virus [13] = assay: Antiviral activity against Influenza A virus California/07/2009 /H1N1 infected MDCK cells assessed as inhibition of virus-induced cytopathic effect after 3 days; type: functional, organism-based, A/California/07/2009(H1N1); details: Influenza A virus, A/California/07/2009(H1N1), MDCK, 72 h
Influenza A virus [14] = assay: Antiviral activity against Influenza A virus California/07/2009 /H1N1 infected MDCK cells after 42 to 46 hrs by neutral red dye uptake assay; type: functional, organism-based, A/California/07/2009(H1N1); details: Influenza A virus, A/California/07/2009(H1N1), MDCK
[15] = tested on: Influenza A virus (A/Puerto Rico/8/1934(H1N1)); assay: Antiviral activity against Influenza A virus Solomon Islands/03/2006/H1N1 infected MDCK cells after 42 to 46 hrs by neutral red dye uptake assay; type: functional, organism-based, Influenza A virus (A/Solomon Islands/3/2006(H1N1)); details: Influenza A virus, MDCK
Outline: (§4)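 Triplicate MDCK wells got serial compound dilutions, then ≤300 CCID50 of virus, with the same inoculum for all replicates. Antiviral effect was read by neutral red dye uptake. EC50 is the concentration giving 50% inhibition of the virus effect, as the mean of triplicates.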

[16] = tested on: Influenza A virus (A/Puerto Rico/8/1934(H1N1)); assay: Antiviral activity against Influenza A virus Solomon Islands/03/2006/H1N1 infected MDCK cells after 3 days by virus yield reduction assay; type: functional, Influenza A virus (A/Solomon Islands/3/2006(H1N1)); details: Influenza A virus, MDCK, 72 h
Outline: (§5)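 Yield reduction assay: MDCK cells got serial compound dilutions and ≤300 CCID50 virus, in triplicate. Progeny virus was titrated. EC90 is the concentration reducing the infectious titer by 90%, as the mean of triplicates.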

Influenza A virus [17] = assay: Antiviral activity against Influenza A virus Wisconsin/67/2005/H3N2 infected MDCK cells assessed as inhibition of virus-induced cytopathic effect after 3 days; type: functional, organism-based, Influenza A virus (A/Wisconsin/67/2005(H3N2)); details: Influenza A virus, MDCK, 72 h
Outline: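 Triplicate MDCK (ATCC CCL-34) wells got serial dilutions of compound. They were then inoculated with ≤300 CCID50, enough for ~100% CPE in control wells within 3 days, using the same inoculum for all replicates. CPE was scored visually. EC50 is the concentration reducing CPE by 50%, as the mean of triplicates.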

Influenza A virus [18] = assay: Antiviral activity against Influenza A virus Wisconsin/67/2005/H3N2 infected MDCK cells after 3 days by virus yield reduction assay; type: functional, Influenza A virus (A/Wisconsin/67/2005(H3N2)); details: Influenza A virus, MDCK, 72 h; outline: as §5
Influenza B virus [19] = assay: Antiviral activity against Influenza B virus Malaysia/2506/2004 infected MDCK cells after 42 to 46 hrs by neutral red dye uptake assay; type: functional, organism-based, B/Malaysia/2506/2004; details: Influenza B virus, B/Malaysia/2506/2004, MDCK; outline: as §4
Influenza B virus [20] = assay: Antiviral activity against Influenza B virus Malaysia/2506/2004 infected MDCK cells after 3 days by virus yield reduction assay; type: functional, B/Malaysia/2506/2004; details: Influenza B virus, B/Malaysia/2506/2004, MDCK, 72 h; outline: as §5
[21] = Selectivity ratio of IC50 for MDCK cells to EC50 for inhibition of virus-induced cytopathic effect of Influenza A virus California/07/2009 /H1N1; type: cell-based; details: dog, MDCK cells; read-out: Ratio IC50/EC50; outline: as §1
[22] = Selectivity ratio of IC50 for MDCK cells to EC50 for Influenza A virus California/07/2009 /H1N1 by neutral red dye uptake assay; type: ADME, cell-based; details: dog, MDCK cells; read-out: Ratio IC50/EC50; outline: as §2
[23] = Selectivity ratio of IC50 for MDCK cells to EC50 for inhibition of virus-induced cytopathic effect of Influenza A virus Solomon Islands/03/2006/H1N1; type: cell-based; details: dog, MDCK cells; read-out: Ratio IC50/EC50; outline: as §1
[24] = Selectivity ratio of IC50 for MDCK cells to EC50 for inhibition of virus-induced cytopathic effect of Influenza A virus Wisconsin/67/2005/H3N2; type: cell-based; details: dog, MDCK cells; read-out: Ratio IC50/EC50; outline: as §1
[25] = Selectivity ratio of IC50 for MDCK cells to EC50 for Influenza A virus Wisconsin/67/2005/H3N2 by neutral red dye uptake assay; type: ADME, cell-based; details: dog, MDCK cells; read-out: Ratio IC50/EC50; outline: as §2
[26] = Selectivity ratio of IC50 for MDCK cells to EC90 for Influenza A virus Wisconsin/67/2005/H3N2 by virus yield reduction assay; type: ADME, cell-based; details: dog, MDCK cells; outline: as §3
[27] = Selectivity ratio of IC50 for MDCK cells to EC50 for inhibition of virus-induced cytopathic effect of Influenza B virus Malaysia/2506/2004; type: cell-based; details: dog, MDCK cells; read-out: Ratio IC50/EC50; outline: as §1
[28] = Selectivity ratio of IC50 for MDCK cells to EC50 for Influenza B virus Malaysia/2506/2004 by neutral red dye uptake assay; type: ADME, cell-based; details: dog, MDCK cells; read-out: Ratio IC50/EC50; outline: as §2
[29] = Selectivity ratio of IC50 for MDCK cells to EC90 for Influenza B virus Malaysia/2506/2004 by virus yield reduction assay; type: ADME, cell-based; details: dog, MDCK cells; outline: as §3
H5N1 subtype [30] = assay: Antiviral activity against Influenza A virus Duck/MN/1525/81/H5N1 infected MDCK cells after 42 to 46 hrs by neutral red dye uptake assay; type: functional, organism-based, Influenza A virus (A/duck/Minnesota/1525/1981(H5N1)); details: Influenza A virus, MDCK
H5N1 subtype [31] = assay: Antiviral activity against Influenza A virus Duck/MN/1525/81/H5N1 infected MDCK cells after 3 days by virus yield reduction assay; type: functional, Influenza A virus (A/duck/Minnesota/1525/1981(H5N1)); details: Influenza A virus, MDCK, 72 h
H5N1 subtype [32] = assay: Antiviral activity against Influenza A virus Gull/PA/4175/83/H5N1 infected MDCK cells assessed as inhibition of virus-induced cytopathic effect after 3 days; type: functional, organism-based, Influenza A virus (A/gull/Pennsylvania/4175/83(H5N1)); details: Influenza A virus, MDCK, 72 h

Compound | EC90 (H5N1 subtype [1]) | EC50 (H5N1 subtype [2]) | EC50 (H5N1 subtype [3]) | EC90 (H5N1 subtype [4]) | EC90 (Influenza A virus [6]) | selectivity ratio [7] | selectivity ratio [8] | selectivity ratio [9] | selectivity ratio [10] | selectivity ratio [11] | selectivity ratio [12] | EC50 (Influenza A virus [13]) | EC50 (Influenza A virus [14]) | EC50 [15] | EC90 [16] | EC50 (Influenza A virus [17]) | EC90 (Influenza A virus [18]) | EC50 (Influenza B virus [19]) | EC90 (Influenza B virus [20]) | selectivity ratio [21] | also measured
Nc1ccn([C@H]2C[C@@H](CO)[C@H](O)[C@@H]2O)c(=O)n1 | > 41 µM | > 41 µM | > 41 µM | > 41 µM | > 41 µM | 1 | < 10 | < 10 | < 10 | < 10 | < 10 | > 414 µM | > 414 µM | > 41 µM | > 41 µM | > 41 µM | > 41 µM | > 41 µM | > 41 µM | 1 | EC50 (Influenza A virus [5]; Influenza A virus, A/Viet Nam/1203/2004(H5N1), MDCK): > 41 µM; selectivity ratio [22]: 1; selectivity ratio [23]: < 10; selectivity ratio [24]: < 10; selectivity ratio [25]: < 10; selectivity ratio [26]: < 10; selectivity ratio [27]: < 10; selectivity ratio [28]: < 10; selectivity ratio [29]: < 10; EC50 (H5N1 subtype [30]): > 414 µM; EC90 (H5N1 subtype [31]): > 414 µM; EC50 (H5N1 subtype [32]): > 41 µM
NC(=O)c1ncn([C@@H]2O[C@H](CO)[C@@H](O)[C@H]2O)n1 [RIBAVIRIN] | 20.3 µM | 4.3 µM | 9.4 µM | 16.8 µM | 11.6 µM | > 37 | > 48 | > 65 | > 78 | > 156 | > 94 | 11.2 µM | 19.4 µM | 25.1 µM | 27 µM | 16.4 µM | 21.7 µM | 19.5 µM | 22.2 µM | > 117 | EC50 (Influenza A virus [5]; mdck): 8.4 µM; selectivity ratio [22]: > 68; selectivity ratio [23]: > 56; selectivity ratio [24]: > 80; selectivity ratio [25]: > 65; selectivity ratio [26]: > 60; selectivity ratio [27]: > 128; selectivity ratio [28]: > 67; selectivity ratio [29]: > 59; EC50 (H5N1 subtype [30]): 32.5 µM; EC90 (H5N1 subtype [31]): 43.6 µM; EC50 (H5N1 subtype [32]): 23.6 µM
